Wee1 degr inh = inhibitors of human Wee1 degradation; P30291; HeLa Luc-Wee1K328M stability, luciferase luminescence; 100% = proteasome inhibitor MG132 effect; reporter increase, % at 5 µM; 220,000 compounds, 1.2% hits;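 active = activation above the mean of all tested compounds plus 3 SD, set per screening run, cut at about 8.8% in these data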;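 also: cells exposed to compound for 20 h before luminescence read; 0% = DMSO alone and 100% = MG132 at 30 µM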
CHOP inhibitor = CHOP inhibition in unfolded protein response | CHO-K1 CHOP-promoter luciferase, tunicamycin-induced, 15-18 h | inhibition, % at 10 µM | 220,000 compounds, 3.8% hits | AID 2732;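 active = compounds that reduced the stress-induced luciferase reporter signal by more than about 70% of percent inhibition, limit read from the data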;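 also: 0% = tunicamycin plus vehicle and 100% = wells without tunicamycin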
PKD1 kinase inh = inhibitors of human PKD1 kinase; AID 797; PKD1 kinase fluorescence polarization assay; 200,000 compounds, 0.056% hits; inhibition, % (no concentration beside the values)
Target sequence (Q15139 whole entry, looked up): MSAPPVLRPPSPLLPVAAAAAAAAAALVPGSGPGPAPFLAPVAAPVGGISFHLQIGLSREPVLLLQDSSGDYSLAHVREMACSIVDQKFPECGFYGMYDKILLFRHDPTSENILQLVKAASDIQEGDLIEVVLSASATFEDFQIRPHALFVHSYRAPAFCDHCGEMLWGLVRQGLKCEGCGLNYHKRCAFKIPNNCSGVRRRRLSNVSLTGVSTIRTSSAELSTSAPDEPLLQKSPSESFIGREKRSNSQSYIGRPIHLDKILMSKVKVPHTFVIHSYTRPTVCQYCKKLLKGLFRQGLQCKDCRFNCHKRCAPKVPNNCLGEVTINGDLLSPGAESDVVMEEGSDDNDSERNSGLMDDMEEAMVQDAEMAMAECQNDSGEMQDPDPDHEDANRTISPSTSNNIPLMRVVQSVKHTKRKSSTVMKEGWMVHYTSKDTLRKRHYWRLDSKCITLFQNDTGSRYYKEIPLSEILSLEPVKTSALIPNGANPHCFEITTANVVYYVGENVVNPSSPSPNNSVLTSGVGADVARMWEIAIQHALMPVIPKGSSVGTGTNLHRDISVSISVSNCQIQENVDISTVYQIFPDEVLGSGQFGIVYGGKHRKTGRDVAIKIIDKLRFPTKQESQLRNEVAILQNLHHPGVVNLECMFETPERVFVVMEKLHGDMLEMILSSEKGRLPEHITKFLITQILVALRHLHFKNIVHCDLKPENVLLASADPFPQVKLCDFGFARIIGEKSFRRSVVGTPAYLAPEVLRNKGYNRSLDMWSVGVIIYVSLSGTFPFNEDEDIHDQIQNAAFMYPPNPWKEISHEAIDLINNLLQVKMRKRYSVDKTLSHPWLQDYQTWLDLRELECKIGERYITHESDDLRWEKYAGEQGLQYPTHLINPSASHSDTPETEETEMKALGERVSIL
Rad51 HR inh = Rad51 (human) homologous recombination inhibition; 200,000 compounds, 0.085% hits; AID 1385; hRad51 DNA strand exchange, fluorescence dequenching; inhibition, % at 10 µM; Q06609;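 active = inhibition above 40% at the single screening dose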;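 also: 0% = DMSO control wells and 100% = blanks with heterologous ssDNA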
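Read-out basis: percent inhibition relative to plate controls and blanks / Assay system: human Rad51 nucleoprotein filaments preassembled on unlabelled ssDNA / Timing: filaments 15 min 37 °C, then compound 30 min / Control set: per-plate controls and blanks / Technique: fluorescence dequenching at 485/520 nm / Compound: 10 µM final, single point / Also added: Fluorescein- and BHQ1-tagged 47-mer duplex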
L major viab = Leishmania major promastigote growth inhibition. 200,000 compounds, 9% hits. inhibition, % at 10 µM. Leishmania major promastigotes, resazurin fluorescence viability;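 also: promastigotes grown with compound for 44 hours at 28 °C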
Arbovirus inh = arbovirus infection inhibition | arbovirus infection cell-based antiviral screen | inhibition, % at 10 µM | 200,000 compounds, 0.37% hits; in the data active = inhibition above about 30%
CHOP confirm = confirmation of CHOP induction inhibitors; shares compounds with CHOP inhibitor; CHO-CHOP promoter luciferase reporter, tunicamycin-induced, luminescence; inhibition, % at 10 µM; 2,100 compounds, 45% hits; AID 504437;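 active = mean of three repeat readings of reporter signal inhibition above a set limit, cut at about 70% in these data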;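 also: 0% = tunicamycin plus vehicle and 100% = wells lacking tunicamycin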
* hit, by the source's call; nt = not tested or not shown. Compounds with a hit are over-represented: about 12% of the library has one in this group of screens. Rule as the data show it, unless noted: active = inhibition above about 50%; inactive = the rest.

SMILES	Wee1 degr inh	CHOP inhibitor	PKD1 kinase inh	Rad51 HR inh	L major viab	Arbovirus inh	CHOP confirm
CCN(CC)S(=O)(=O)c1cccc(C(=O)N/N=C/c2cc(OC)c(O)c(OC)c2)c1	-1	-7	-5	3	-8	-3	nt
S=c1[nH]nc(C2CCCCC2)n1/N=C/C(Cl)=C\c1ccccc1	3	102*	-3	-1	13	15	29
CC(=O)c1ccc(NC(=O)Cn2c3ccccc3c3nc(=O)cc(C)n32)cc1	1	26	nt	nt	nt	nt	nt
COc1ccccc1-c1cc(C(F)(F)F)nc(S(=O)(=O)CCCC(=O)Nc2cccnc2Cl)n1	0	108*	-7	3	45	-36	121*
COCCn1nnnc1C(c1cccs1)N1CCN(c2cccc(C(F)(F)F)c2)CC1 (stereo unspecified)	3	46	-4	1	2	-5	nt
CCOc1cc(C=O)cc(Br)c1OCC(=O)NCCc1ccccc1	-4	-6	9	6	46	4	nt
CN(c1ccccc1)c1ccc(/C=C/[N+](=O)[O-])cc1	-2	110*	6	-41	100*	-35	-96
C(=N\Nc1nc(Nc2ccccc2)nc(Nc2ccccc2)n1)/c1cccnc1	0	97*	3	6	35	-8	41
CC(C)(C)CC(C)(C)NC(=O)/C=C/C(=O)O	-1	3	nt	16	nt	nt	nt
C/C(=C\c1ccco1)C1C(C#N)=C(N)Oc2n[nH]c(-c3ccc(C)cc3)c21 (stereo unspecified)	4	105*	10	1	24	2	114*
O=C(/C=C/c1ccc(Cl)cc1)N1CCN(c2c(Cl)cccc2[N+](=O)[O-])CC1	2	14	2	9	21	-7	nt
CC(C)c1ccc(CC(C)C2C3=C(CCCC3=O)OC3=C2C(=O)CCC3)cc1 (stereo unspecified)	1	104*	-2	nt	13	0	58
Cc1cc(Sc2ncnc(N)c2[N+](=O)[O-])ncn1	0	106*	-6	2	23	-18	61
COc1ccc(O)c(C(=O)CC(=O)c2ccc(F)cc2)c1	-5	103*	-4	-17	53*	-10	68
N#CCCn1c(Cl)nc2ccccc21	-2	4	-8	2	1	-1	nt
Fc1ccc(-c2nn(-c3ccccc3)cc2CNCc2ccccc2)cc1	0	101*	-2	6	80*	-30	123*
COc1ccccc1-c1cc(C(F)(F)F)nc(S(=O)(=O)CCCC(=O)NC(C)C)n1	-1	112*	20	0	89*	-34	117*
O=C1c2ccccc2C(=O)N1OS(=O)(=O)c1ccccc1	2	108*	-14	nt	-1	-10	-58
O=S(=O)(Nc1cc(Sc2ncn[nH]2)c(O)c2ccccc12)c1ccccc1	-5	106*	2	1	99*	-41	77*
Cc1cc2oc(=O)cc(CN3CCc4ccccc43)c2cc1Cl	2	2	-4	6	3	18	nt
CC1=NN(c2nc(-c3ccc(C)cc3)cs2)C(=O)C1N=Nc1ccccc1O (stereo unspecified)	1	107*	-4	-1	99*	-33	77*
Cn1c(=O)c2c(nc(Sc3ncnn3CC(=O)NC(C)(C)C)n2C)n(C)c1=O	10*	100*	-5	nt	-5	6	15
O=C(CCS(=O)(=O)c1cccc2nonc12)NCc1ccc(Cl)cc1	-2	6	-3	5	-2	5	nt
CC1CCN(S(=O)(=O)c2ccc3c(c2)C(=NO)c2cc(S(=O)(=O)N4CCC(C)CC4)ccc2-3)CC1	-2	108*	-12	2	16	-41	138*
O=C(Nc1nnc(COc2ccc(F)cc2)s1)Nc1ccccc1F	-1	99*	nt	-6	nt	nt	2
SMILES	Wee1 degr inh	CHOP inhibitor	PKD1 kinase inh	Rad51 HR inh	L major viab	Arbovirus inh	CHOP confirm
COc1ccc(N=c2ssnc2Cl)cc1	-2	109*	-3	1	-6	0	2
COc1ccc(-c2cnc(OC(C)(C)C)nc2OC(C)(C)C)cc1OC	0	106*	0	-2	6	-6	89*
O=C1OC(OC2CCCCC2)(c2ccccc2)c2ccccc21 (stereo unspecified)	-3	-9	6	-2	5	-4	nt
COc1cc([N+](=O)[O-])cc(/C=N/NC(=O)c2ccc(NC(=O)c3ccc(C)cc3)cc2)c1O	5	105*	-1	7	29	-22	49
CC(C)NC(=O)COc1nncc2ccccc12	-3	-23	3	7	-3	5	nt
COCC(C)NC(=O)c1cc2cccc([N+](=O)[O-])c2[nH]1 (stereo unspecified)	1	12	nt	3	nt	nt	nt
CCCOc1ccc(N2C(=O)CC(NNC(=O)c3ccc(COc4ccccc4)o3)C2=O)cc1 (stereo unspecified)	-4	102*	-11	-6	-2	2	19
Cc1ccc(/C=C/C(=O)O)cc1S(=O)(=O)N1CCCCC1	2	-14	nt	nt	nt	nt	nt
Cc1ccc(C(=O)N2CCN(c3ccccc3F)CC2)cc1S(=O)(=O)N1CCOCC1	5	15	-2	5	-2	14	nt
CCN1CC(CN(C)Cc2nc(Cc3ccccc3)no2)CC1=O (stereo unspecified)	-3	-1	-4	nt	-5	3	nt
CCN=C1NN=C(c2cc(C)n(CCc3ccccc3)c2C)CS1	5	16	0	-1	-1	1	nt
CCOC(=O)c1sc(=NC(=O)c2ccccc2)n(C)c1C	0	17	-8	-1	-7	-3	nt
Cc1cc(C)c(S(=O)(=O)NCCc2ccccc2)c(C)c1	5	55	-7	2	-4	-9	nt
CC(C(=O)Nc1ccccc1-c1ccccc1)N1CCN(Cc2ccccc2)CC1 (stereo unspecified)	-2	12	-7	-14	17	22	nt
CCCOc1ccc(N2CC(C(=O)NCCc3ccc(OC)c(OC)c3)CC2=O)cc1 (stereo unspecified)	-1	20	1	nt	-3	3	nt
O=S(=O)(c1cccc(C(F)(F)F)c1)N1CCC(c2cc(-c3cccc4ccccc34)n[nH]2)CC1	0	56	7	-19	26	-20	nt
COc1ccc(NC(=O)c2ccco2)cc1NC(=O)c1ccco1	-1	8	-8	-3	5	-3	nt
O=C(NCc1ccco1)/C(=C/c1cccc(C(F)(F)F)c1)c1nc2ccccc2[nH]1	-2	96*	-2	4	80*	-20	34
CC/C(=N/Nc1cccc(C)c1)c1cnnc(SC)n1	0	97*	7	nt	26	-11	-71
CCCCC(=O)Nc1sc2c(c1C(=O)OCC)CCC(C=O)=C2Cl	0	117*	2	0	99*	-43	-2
CCOCCCNC(=O)C(NC(=O)Cc1cccs1)c1ccc(Cl)cc1 (stereo unspecified)	1	4	-1	7	3	3	nt
O=C(/C=C/c1cccs1)Nc1nccs1	0	14	1	nt	0	-10	nt
Cc1cc(S(=O)(=O)NCc2ccc(N3CCN(C)CC3)cc2)c(C)s1	1	9	nt	9	nt	nt	nt

Bioassay records: PubChem BioAssay, several laboratories
